Source: article PMC4474499 (Science Advances, 2015)

Columns and labels:
human TLR2 = human TLR2 (Homo sapiens, UniProt O60603+Q15399); experiment: SEAP reporter gene detection assay in HEK-Blue hTLR2 cells; format: cell-based
Method in brief: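 HEK-Blue hTLR2 cells (SEAP reporter), 4 × 10^4/well, grown 24 h. Then 24 h in Opti-MEM/0.5% FBS with compounds at 0–50 μM or 0–100 μM. Pam3CSK4 (0–66 nM) used as reference agonist. Supernatant heat-treated 30 min at 65°C, cooled, mixed with SEAP buffer and CSPD substrate; luminescence read after 20 min.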

human TLR8 = molecular target: T1, human TLR8 (Homo sapiens, UniProt Q9NR97); experiment: SEAP reporter gene detection assay in HEK-Blue TLR8 cells; format: cell-based; conditions: 0 to 20 μM, 24 hours
T1 sequence (Q9NR97 27-1041): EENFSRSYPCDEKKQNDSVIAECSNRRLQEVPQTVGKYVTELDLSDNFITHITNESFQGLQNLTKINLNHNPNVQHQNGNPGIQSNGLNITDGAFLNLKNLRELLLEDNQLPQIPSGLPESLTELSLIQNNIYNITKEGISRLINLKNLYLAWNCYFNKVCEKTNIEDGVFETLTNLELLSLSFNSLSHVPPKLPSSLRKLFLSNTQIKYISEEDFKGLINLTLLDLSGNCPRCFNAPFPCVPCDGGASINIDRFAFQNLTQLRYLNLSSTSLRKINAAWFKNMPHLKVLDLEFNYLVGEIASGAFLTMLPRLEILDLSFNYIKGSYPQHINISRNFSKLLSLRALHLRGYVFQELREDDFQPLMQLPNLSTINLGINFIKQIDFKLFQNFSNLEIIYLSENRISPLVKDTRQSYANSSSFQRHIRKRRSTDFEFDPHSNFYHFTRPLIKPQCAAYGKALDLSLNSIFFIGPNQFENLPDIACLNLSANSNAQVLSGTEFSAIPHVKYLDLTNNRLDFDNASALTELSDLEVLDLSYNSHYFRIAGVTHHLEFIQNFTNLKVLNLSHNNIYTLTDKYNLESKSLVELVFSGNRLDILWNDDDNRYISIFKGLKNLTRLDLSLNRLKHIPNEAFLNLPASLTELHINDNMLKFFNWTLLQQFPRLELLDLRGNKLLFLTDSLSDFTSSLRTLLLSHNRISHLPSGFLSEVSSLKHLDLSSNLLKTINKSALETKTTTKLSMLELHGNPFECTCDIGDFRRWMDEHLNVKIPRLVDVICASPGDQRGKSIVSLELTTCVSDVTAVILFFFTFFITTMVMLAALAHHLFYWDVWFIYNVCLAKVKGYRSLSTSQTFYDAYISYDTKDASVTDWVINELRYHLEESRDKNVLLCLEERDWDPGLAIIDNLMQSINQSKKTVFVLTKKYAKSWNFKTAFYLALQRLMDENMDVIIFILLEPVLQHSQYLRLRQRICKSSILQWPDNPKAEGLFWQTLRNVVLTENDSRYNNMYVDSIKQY
Method in brief: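 HEK 293 cells stably carrying the human TLR and a SEAP reporter, 4 × 10^4/well, grown 24 h. Then 24 h in Opti-MEM/0.5% FBS with test compound. Positive controls: poly(I:C) 0–10.9 μg/ml (TLR3), LPS 0–36.5 ng/ml (TLR4), FLA-BS 0–10 μg/ml (TLR5), R848 0–6 μg/ml (TLR7, TLR8). Supernatant heated 30 min at 65°C, then CSPD substrate added; luminescence read after 20 min.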

HEK-Blue hTLR2 cells = experiment: QUANTI-Blue SEAP assay with anti-hTLR antibodies; format: cell-based, human; conditions: 60 nM, 24 hours
Method in brief: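 HEK-Blue hTLR2 cells, 4 × 10^4/well, grown 24 h. Then 24 h in Opti-MEM/0.5% FBS containing 60 nM test compound, 0.66 nM Pam3CSK4 or 0.77 nM Pam2CSK4. Anti-hTLR1 IgG, anti-hTLR2 IgA or anti-hTLR6 IgA added at 0–10 μg/ml. Supernatant incubated with QUANTI-Blue 1 h at 37°C; A655 read.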

[1] = system: primary rat macrophage cells; experiment: Primary peritoneal macrophage NO activation assay; format: cell-based; conditions: 24 hours
Method in brief: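 Peritoneal cells from Sprague-Dawley rats collected by HBSS lavage, then red cells lysed. Seeded at 40,000/well in Iscove's medium with 10% FBS; adhered 2 h; non-adherent cells washed off; cultured overnight. Serum-free Iscove's then given with test compound, or 66 nM Pam3CSK4, for 24 h. Supernatant nitrite measured by diaminonaphthalene fluorescence.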

human TLR1/2 = human TLR1/2 (Homo sapiens, UniProt O60603+Q15399); experiment: Competition binding ELISA assay with biotin-labeled Pam3CSK4; conditions: 50 nM (100 ng/ml) Biotin-Pam3, 0 to 7 μM CU-T12-9
Method in brief: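 Human TLR1 (5 μg/ml) plus TLR2 (4 μg/ml), or BSA, coated in 0.1 M acetate pH 5.0 overnight at 4°C. Blocked with 5% BSA 1 h. Biotin-Pam3CSK4 with or without test compound, 1 h RT. Then streptavidin-HRP (1:2000) 1 h, TMB 10–30 min, stopped with 1 M H3PO4. A450 read, 620 nm reference. Signal at zero compound set as 100%.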

TLR1 = molecular target: T2, TLR1 (Homo sapiens, UniProt Q15399); experiment: Microscale thermophoresis; format: binding
T2 sequence (Q15399 25-580 limits assumed): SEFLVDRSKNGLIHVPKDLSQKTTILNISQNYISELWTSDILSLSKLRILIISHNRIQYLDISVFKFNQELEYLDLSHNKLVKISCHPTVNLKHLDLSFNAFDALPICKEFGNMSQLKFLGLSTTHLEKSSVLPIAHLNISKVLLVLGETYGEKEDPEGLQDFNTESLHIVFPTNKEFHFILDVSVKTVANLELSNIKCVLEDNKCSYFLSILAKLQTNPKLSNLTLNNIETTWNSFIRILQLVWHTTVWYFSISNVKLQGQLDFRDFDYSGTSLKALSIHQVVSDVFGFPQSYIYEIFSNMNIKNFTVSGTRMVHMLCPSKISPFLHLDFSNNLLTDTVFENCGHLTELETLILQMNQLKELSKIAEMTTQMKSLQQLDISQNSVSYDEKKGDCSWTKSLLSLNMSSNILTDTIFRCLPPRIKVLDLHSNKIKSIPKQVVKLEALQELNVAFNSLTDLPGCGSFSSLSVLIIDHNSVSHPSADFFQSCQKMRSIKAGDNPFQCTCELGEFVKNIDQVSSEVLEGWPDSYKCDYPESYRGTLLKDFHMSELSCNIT
Method in brief: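 Human TLR1 expressed in baculovirus-infected High Five insect cells and purified on protein A Sepharose. Labelled with NT-647 and held at 10 nM. Test compound varied 0.31 nM–10 μM. Buffer: 50 mM Tris-HCl pH 7.6, 150 mM NaCl, 10 mM MgCl2, 0.05% Tween 20, in glass capillaries. Apparent Kd fitted from thermophoresis.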

Sequence of human TLR2 (O60603 21-784): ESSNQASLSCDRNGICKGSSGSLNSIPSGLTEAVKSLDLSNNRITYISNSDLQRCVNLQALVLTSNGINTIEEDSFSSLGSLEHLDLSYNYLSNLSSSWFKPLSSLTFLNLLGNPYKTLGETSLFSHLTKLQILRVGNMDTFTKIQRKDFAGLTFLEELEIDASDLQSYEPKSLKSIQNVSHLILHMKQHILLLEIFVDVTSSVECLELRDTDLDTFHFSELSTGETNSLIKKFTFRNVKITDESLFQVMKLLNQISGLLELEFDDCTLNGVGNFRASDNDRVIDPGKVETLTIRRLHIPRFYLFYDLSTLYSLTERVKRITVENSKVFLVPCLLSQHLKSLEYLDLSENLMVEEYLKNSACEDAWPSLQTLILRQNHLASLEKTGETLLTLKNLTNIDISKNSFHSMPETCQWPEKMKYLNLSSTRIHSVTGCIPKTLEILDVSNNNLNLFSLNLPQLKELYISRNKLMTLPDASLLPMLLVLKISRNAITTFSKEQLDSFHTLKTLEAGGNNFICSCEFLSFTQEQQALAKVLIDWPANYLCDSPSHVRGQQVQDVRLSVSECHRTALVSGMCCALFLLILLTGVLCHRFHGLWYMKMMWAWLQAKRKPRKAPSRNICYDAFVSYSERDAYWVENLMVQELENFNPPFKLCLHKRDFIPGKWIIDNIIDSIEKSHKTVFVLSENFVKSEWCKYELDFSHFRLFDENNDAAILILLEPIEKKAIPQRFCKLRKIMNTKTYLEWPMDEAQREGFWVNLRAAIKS
Sequence of human TLR2 (Q15399 25-786): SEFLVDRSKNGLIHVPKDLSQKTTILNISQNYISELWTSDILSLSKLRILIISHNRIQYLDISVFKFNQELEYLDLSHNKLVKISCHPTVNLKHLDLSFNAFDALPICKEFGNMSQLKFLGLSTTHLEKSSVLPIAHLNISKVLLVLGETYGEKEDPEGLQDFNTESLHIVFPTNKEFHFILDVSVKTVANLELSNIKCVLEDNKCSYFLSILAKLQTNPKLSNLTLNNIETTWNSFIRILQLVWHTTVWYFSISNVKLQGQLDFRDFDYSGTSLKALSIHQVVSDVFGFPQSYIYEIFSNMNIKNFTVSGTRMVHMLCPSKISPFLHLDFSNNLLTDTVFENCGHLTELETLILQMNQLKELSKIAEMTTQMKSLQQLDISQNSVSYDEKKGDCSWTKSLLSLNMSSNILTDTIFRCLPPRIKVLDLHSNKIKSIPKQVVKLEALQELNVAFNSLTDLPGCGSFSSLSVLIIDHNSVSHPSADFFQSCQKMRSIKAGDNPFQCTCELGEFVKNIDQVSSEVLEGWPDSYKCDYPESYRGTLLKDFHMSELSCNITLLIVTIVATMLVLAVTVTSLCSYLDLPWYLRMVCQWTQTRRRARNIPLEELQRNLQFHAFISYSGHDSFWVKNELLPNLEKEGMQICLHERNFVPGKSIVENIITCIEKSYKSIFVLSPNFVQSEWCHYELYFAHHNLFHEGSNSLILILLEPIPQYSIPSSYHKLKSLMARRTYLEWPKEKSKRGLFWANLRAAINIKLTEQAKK
Sequence of human TLR1/2 (O60603 21-588 limits assumed, one chain of several): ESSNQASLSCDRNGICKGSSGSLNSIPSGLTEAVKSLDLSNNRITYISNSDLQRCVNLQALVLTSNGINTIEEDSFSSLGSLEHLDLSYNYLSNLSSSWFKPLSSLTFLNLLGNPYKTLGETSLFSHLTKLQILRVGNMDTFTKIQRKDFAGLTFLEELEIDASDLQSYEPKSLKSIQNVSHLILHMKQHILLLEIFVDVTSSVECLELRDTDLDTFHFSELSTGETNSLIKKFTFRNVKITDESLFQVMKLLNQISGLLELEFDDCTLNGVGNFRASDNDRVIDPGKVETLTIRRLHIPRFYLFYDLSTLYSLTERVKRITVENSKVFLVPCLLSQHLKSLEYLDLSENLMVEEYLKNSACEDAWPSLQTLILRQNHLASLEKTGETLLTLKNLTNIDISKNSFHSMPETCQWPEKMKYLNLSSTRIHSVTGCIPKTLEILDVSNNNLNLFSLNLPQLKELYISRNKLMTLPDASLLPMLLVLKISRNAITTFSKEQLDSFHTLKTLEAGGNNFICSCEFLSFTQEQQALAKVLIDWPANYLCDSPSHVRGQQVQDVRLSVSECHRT

CNc1ccc([N+](=O)[O-])cc1-n1cnc(-c2ccc(C(F)(F)F)cc2)c1 [CU-T12-9, N-methyl-4-nitro-2-(4-(4-(trifluoromethyl)phenyl)-1H-imidazol-1-yl)aniline]
EC50 (human TLR2): 0.0529 ± 0.0062 µM | activation of SEAP signaling, hTLR2 (human TLR2; 0 to 20 μM, 24 hours): strongly activate | increase in potency relative to GA (factor) (human TLR2; replacement of –NO2 at R3): 50 | activation of SEAP signaling, TLR8 (human TLR8): not in other TLR-overexpressing cells | activation of QUANTI-Blue SEAP signaling (HEK-Blue hTLR2 cells): strongly activates | NO production [1]: efficiently triggered NO production | competition with Biotin-Pam3 binding to TLR1/2 (human TLR1/2): can compete | Kd (TLR1): 0.229 ± 0.066 µM
